# According to PubChem BioAssay:
# Calls of active or inactive are those of the source.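 The calls were made as follows, unless noted: active = viability at or under a set limit in both replicates, limit being median viability minus 3 SD (cut at about 48% in these data, passing the limit was not always enough); inconclusive = at or under the limit in just one replicate; inactive = at or above the limit in both replicates.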
# Legend:
# [1] = reduced viability of SK-BR-3 breast cancer cells – cell-based, 24 h, human, pilot screen (AID 572;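 active = viability at or below 10% of carrier control in both of two separate runs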;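 also: compound exposure lasted between 18 and 24 h rather than exactly 24 h; 100% = carrier-treated control wells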); conditions: SK-BR-3 viability, CellTiter-Glo luminescence, at 10 µM, stronger effect = lower value
# [2] = HUVEC growth inhibition – cell-based, human, primary screen (AID 575;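 active = viability at or below 30% in both replicate assays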;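 also: 100% = median of untreated cell wells with 0.1% DMSO on each plate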); conditions: HUVEC proliferation, CellTiter-Glo luminescence, 72 h; at 10 µM; stronger effect = lower value
# In short: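 material = primary HUVEC, no more than 12 passages | input = 1250 cells per well | controls = vehicle and MePR control wells | measured by = CTG luminescence | times = 72 h compound incubation | format = collagen-coated 384-well format | read-out = % viability vs DMSO wells | doses = single 10 µM dose, 0.1% DMSO, from 5x medium stock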
# [3] = H69AR cell proliferation blockers – human, duplicate replicates, primary screen (AID 580); conditions: H69AR lung tumor cells viability, ATP luminescence, 72 h; at 10 µM; stronger effect = lower value;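 also: 100% = mean luminescence of untreated wells and 0% = no signal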
# [4] = MRP1 drug-resistance reversers in H69AR cells – cell-based, doxorubicin co-treatment, pilot screen (AID 601;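 active = viability loss from added drug above about 55%, and viability with drug at most 40%, in both replicates, limit read from the data, passing the limit was not always enough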); conditions: CellTiter-Glo, 72 h, at 10 µM; for differential viability (reversal): stronger effect = higher value
# [5] = yeast transport mutant growth inhibition pilot in 384-well plates, post-Golgi transport modulator project (AID 636; in the data active = inhibition above about 31%); conditions: absorbance 615 nm, about 18 h, stronger effect = higher value
# [6] = growth suppression of yeast trafficking mutant, preliminary HTS, modulators of trafficking downstream of Golgi apparatus project, 1536-format plate, OD 615 nm (AID 637; in the data active = inhibition above about 30%); conditions: yeast transport mutant growth, absorbance 615 nm, 18 h; stronger effect = higher value
# [7] = H69AR cells + 2 uM doxorubicin, measured here: viability with 2 uM doxorubicin, stronger effect = lower value
# [8] = H69AR cells, compound alone cytotoxicity
SMILES,viability [1],viability [2],viability [3],differential viability (reversal) ([4]; H69AR cells + 2 uM doxorubicin),"viability [4, 7]","viability [4, 8]",inhibition [5],inhibition [6]
CC1CCCC(C)N1CCNC(=O)C1CCN(S(=O)(=O)N2CCCCC2)CC1 (stereo not drawn),93% (inactive),110% (inactive),104% (inactive),13.1% (inactive),90.7%,104%,-1.2% (inactive),-2.55% (inactive)
CCCN(CCC)S(=O)(=O)c1ccc(C(=O)O)cc1,99% (inactive),96.2% (inactive),97.2% (inactive),10.1% (inactive),87.1%,97.2%,-0.52% (inactive),-1.5% (inactive)
c1ccc2oc(SCc3cn4ccccc4n3)nc2c1,91% (inactive),93.3% (inactive),95% (inactive),9.37% (inactive),85.6%,95%,-1.43% (inactive),-1.48% (inactive)
CCN=C1SC(CC(=O)Nc2ccccc2OCC)C(=O)N1CC (stereo not drawn),96% (inactive),94.3% (inactive),94.5% (inactive),8.11% (inactive),86.4%,94.5%,-2.05% (inactive),-2.74% (inactive)
O=C(Nc1ccncc1)C1c2ccccc2Oc2ccccc21,121% (inactive),100% (inactive),92.3% (inactive),-8.33% (inactive),101%,92.3%,-2.3% (inactive),14.4% (inactive)
CCOC(=O)/C=C1\SCC(=O)N1Cc1nnc(-c2ccccc2Br)o1,107% (inactive),97.5% (inactive),91.3% (inactive),3.01% (inactive),88.2%,91.3%,-7.81% (inactive),1.82% (inactive)
COc1ccc(OC)c(NC(=O)CS(=O)(=O)c2ccccc2)c1,124% (inactive),94.7% (inactive),86.3% (inactive),-7.39% (inactive),93.7%,86.3%,-6.3% (inactive),0.91% (inactive)
NC(=O)c1ccsc1NC(=O)COC(=O)Cc1ccsc1,87% (inactive),100% (inactive),110% (inactive),-0.11% (inactive),110%,110%,-4.25% (inactive),1.27% (inactive)
COc1ccc(-c2ccc(-c3noc(-c4ccccc4)n3)c(OC)n2)cc1,103% (inactive),68.3% (inactive),88% (inactive),3.25% (inactive),84.7%,88%,-8.51% (inactive),-10.2% (inactive)
CCn1c(=O)c2cc(S(=O)(=O)NCc3ccccc3)ccc2n(CC)c1=O,93% (inactive),62.8% (inactive),19.4% (active),-77.1% (inactive),96.5%,19.4%,-1.3% (inactive),18.7% (inactive)
CC(=O)Nc1c(I)c(NC(C)=O)c(I)c(C(=O)O)c1I,89% (inactive),98.4% (inactive),103% (inactive),1.03% (inactive),102%,103%,-0.13% (inactive),-3% (inactive)
CCCCCCC(c1c(C)n(C)n(-c2ccccc2)c1=O)c1c(C)n(C)n(-c2ccccc2)c1=O,90% (inactive),99.9% (inactive),80.8% (inactive),2.09% (inactive),78.7%,80.8%,-3.47% (inactive),-0.18% (inactive)
COCCCNC(=O)CCn1c(=O)c2ccccc2n(CC(=O)Nc2ccc(C)cc2C)c1=O,101% (inactive),106% (inactive),87.1% (inactive),7.22% (inactive),79.9%,87.1%,1.3% (inactive),-5.41% (inactive)
CCOC(=O)c1ccc(COC(=O)c2cc3ccccc3oc2=O)o1,114% (inactive),114% (inactive),114% (inactive),20.8% (inactive),93.1%,114%,-5.89% (inactive),0.65% (inactive)
Cc1cc(=O)[nH]c(SCc2nc3ncccn3c2Br)n1,108% (inactive),78.4% (inactive),88.9% (inactive),-2.9% (inactive),91.8%,88.9%,-4.81% (inactive),-3.44% (inactive)
O=C(CN1CCN(c2nc(-c3ccc(F)cc3)cs2)CC1)NCc1ccc2c(c1)OCO2,175% (inactive),69% (inactive),91.2% (inactive),15.9% (inactive),75.2%,91.2%,-6.49% (inactive),13.5% (inactive)
COc1ccc(C(=O)NCCC(C)C)cc1S(=O)(=O)N1CCOCC1,98% (inactive),98.8% (inactive),102% (inactive),7.34% (inactive),94.2%,102%,-9.86% (inactive),2.73% (inactive)
COC(=O)c1nnn(-c2ccccc2)c1N,103% (inactive),100% (inactive),103% (inactive),-1.73% (inactive),105%,103%,-1.82% (inactive),3.61% (inactive)

SMILES,viability [1],viability [2],viability [3],differential viability (reversal) ([4]; H69AR cells + 2 uM doxorubicin),"viability [4, 7]","viability [4, 8]",inhibition [5],inhibition [6]
Cc1ccc(Cl)c(Nc2ccccc2C(=O)O)c1Cl,135% (inactive),47.9% (inactive),91.3% (inactive),-6.54% (inactive),97.9%,91.3%,-0.78% (inactive),4.67% (inactive)
CSC1=C(C#N)C(C)CC(=O)N1 (stereo not drawn),91% (inactive),107% (inactive),115% (inactive),9.97% (inactive),105%,115%,-7.81% (inactive),2.18% (inactive)
COC(=O)c1cc(Br)c(=O)n(CCc2ccc(F)cc2)c1,78% (inactive),118% (inactive),100% (inactive),8.46% (inactive),92%,100%,-5.27% (inactive),3.09% (inactive)
O=c1c2ccccc2[nH]c(=S)n1CCN1CCC(=C(c2ccc(F)cc2)c2ccc(F)cc2)CC1,113% (inactive),18.2% (active),78.8% (inactive),-4.72% (inactive),83.6%,78.8%,83% (active),71% (active)
O=C(O)c1cc(-c2ccccc2)nc2ccccc12,91% (inactive),92.7% (inactive),76.7% (inactive),2.04% (inactive),74.6%,76.7%,2.99% (inactive),4.83% (inactive)
Cc1cc(C)nc(-n2nc(C)cc2NC(=O)c2ccc(Br)o2)n1,108% (inactive),87.4% (inactive),71.9% (inactive),-11.4% (inactive),83.3%,71.9%,-3.73% (inactive),5.27% (inactive)
Cc1ccc2c(c1C)NC(=O)C2(O)CC(=O)c1ccc2c(c1)OCO2 (stereo not drawn),88% (inactive),83.2% (inactive),88% (inactive),-5.94% (inactive),94%,88%,-1.1% (inactive),2.9% (inactive)
COC(=O)Cn1c(CCS(=O)(=O)c2ccc(C)cc2)nc2ccccc21,99% (inactive),96.5% (inactive),76.4% (inactive),6.58% (inactive),69.8%,76.4%,-0.91% (inactive),-1.64% (inactive)
O=S(=O)(c1cccc2c(S(=O)(=O)N3CCCC3)cccc12)N1CCCC1,72% (inactive),107% (inactive),93.5% (inactive),5.26% (inactive),88.2%,93.5%,-9.18% (inactive),-0.55% (inactive)
CC1(C)CN=C(N2CCN(c3ncnc4sc5c(c34)CCCC5)CC2)S1,72% (inactive),54.2% (inactive),77.3% (inactive),-8.36% (inactive),85.6%,77.3%,-1.15% (inactive),0.83% (inactive)
CCC(=O)Oc1ccc(C/C(=N\O)c2ccc(O)cc2O)o1,85% (inactive),90.6% (inactive),52.5% (inactive),-33% (inactive),85.5%,52.5%,3.01% (inactive),13.8% (inactive)
Cc1nc2ccc(S(=O)(=O)NCC(=O)N(C)Cc3ccco3)cc2s1,109% (inactive),95.6% (inactive),91.6% (inactive),9.31% (inactive),82.3%,91.6%,-0.91% (inactive),3.93% (inactive)
Cc1cc(NS(=O)(=O)c2ccc(N)cc2)no1,111% (inactive),98.9% (inactive),88.9% (inactive),-12.6% (inactive),101%,88.9%,1.56% (inactive),-3.5% (inactive)
O=C(CN1C(=O)c2ccccc2C1=O)Nc1ccc(S(=O)(=O)NCC2CCCO2)cc1 (stereo not drawn),89% (inactive),107% (inactive),96.4% (inactive),-14.1% (inactive),110%,96.4%,-7.4% (inactive),-4.91% (inactive)
O=C(CCNS(=O)(=O)c1ccc(Br)s1)N1CCCCC1,90% (inactive),107% (inactive),94.2% (inactive),7.65% (inactive),86.5%,94.2%,-6.03% (inactive),-4.19% (inactive)
CC(C)NCC(O)COc1ccc(CC(N)=O)cc1 (stereo not drawn),88% (inactive),87.5% (inactive),88.1% (inactive),-0.64% (inactive),88.7%,88.1%,1.95% (inactive),-2.67% (inactive)
O=C(Nc1ncnc2sc3c(c12)CCC3)c1ccco1,81% (inactive),94% (inactive),80.1% (inactive),-2.91% (inactive),83%,80.1%,-4.73% (inactive),0.55% (inactive)
CCOc1ccc(-c2cc(C(=O)N3CCN(c4ccccn4)CC3)c3ccccc3n2)cc1,127% (inactive),43.5% (inactive),12.5% (active),-66.7% (inactive),79.2%,12.5%,0.13% (inactive),-0.49% (inactive)
